This is a sample that favours compounds with a hit; in the whole collection about 3.5% have one here.
MrgX1 antag: antagonists of human MrgX1 receptor, primary screen, HEK293 cells, Fluo-4 calcium flux. AID 588676, 2011. actives 1.3% (n = 310,000). BAM8-22 antagonism; active compounds read low. B-score at 10 µM;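 active means calcium-response B-score plate-corrected more than 3 library SD below zero, starting fluorescence within 5 deviations, no agonist response on first addition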;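 further: peak minus trough fluorescence over baseline after final BAM8-22 challenge near maximal dose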
Target sequence (Q96LB2 whole entry, looked up): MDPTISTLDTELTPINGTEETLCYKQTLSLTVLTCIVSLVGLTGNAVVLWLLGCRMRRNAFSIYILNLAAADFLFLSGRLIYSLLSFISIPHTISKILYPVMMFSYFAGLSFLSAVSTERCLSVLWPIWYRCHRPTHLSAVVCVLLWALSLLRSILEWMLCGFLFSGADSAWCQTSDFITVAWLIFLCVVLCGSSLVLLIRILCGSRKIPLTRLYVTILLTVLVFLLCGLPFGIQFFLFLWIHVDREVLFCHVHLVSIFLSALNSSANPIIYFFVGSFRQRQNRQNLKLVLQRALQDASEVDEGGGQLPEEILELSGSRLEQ
MrgX1 allo act: positive allosteric modulators of MrgX1, primary screen, HEK293 cells, Fluo-4 calcium flux; Mas-related G-protein coupled receptor member X1 (Homo sapiens), Q96LB2; FDSS; active compounds read high; B-score at 10 µM; actives 0.63% (n = 310,000);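 active means plate-corrected calcium response at least 3 library SD above typical, normal starting fluorescence, not activating the receptor alone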;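 further: compound read alongside a low EC10 to EC30 dose of BAM8-22 agonist; peak minus trough fluorescence over baseline measured at the second addition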
RGS4 block: RGS4 inhibitors, primary screen, cell-based, HEK293 M3R inducible RGS4, calcium flux | B-score at 10 µM | Fluo-4 calcium flux; active compounds read high; triggered by carbachol at its EC20 | Regulator of G-protein signaling 4 (Homo sapiens), P49798 | actives 0.45% (n = 310,000);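 active means B-score, a plate-corrected calcium signal, over three deviations above library mean, with baseline fluorescence within five deviations of library mean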;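 further: RGS4 expression induced by doxycycline in cells with stable M3 receptor; B-score is computed from the integrated fluorescence ratio over baseline after carbachol; higher B-score means a larger calcium signal and so more RGS4 inhibition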
Target sequence (P49798 whole entry, looked up): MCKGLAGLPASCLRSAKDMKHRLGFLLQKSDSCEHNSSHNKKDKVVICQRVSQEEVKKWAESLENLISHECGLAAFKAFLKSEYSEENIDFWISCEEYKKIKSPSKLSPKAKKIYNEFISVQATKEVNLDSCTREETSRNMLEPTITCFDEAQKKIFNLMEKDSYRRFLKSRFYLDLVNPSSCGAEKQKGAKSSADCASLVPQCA
MrgX1 agonist: agonists of human MrgX1 receptor, primary screen, HEK293 cells, Fluo-4 calcium flux; Mas-related G-protein coupled receptor member X1 (Homo sapiens), Q96LB2; Fluo-4 calcium fluorescence, agonist mode; active compounds read high; B-score at 10 µM; actives 0.44% (n = 310,000);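 active means calcium response B-score plate-corrected fluorescence ratio at least 3 library SD, with starting fluorescence B-score inside 5 SD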
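Material: MrgX1-expressing HEK293 cells / Dosing: compound as first of three additions / Incubation: overnight seeding, then 1 h dark dye loading / Signal: Fluo-4 NW calcium fluorescence / Evaluation: B-scored fluorescence response ratio / Benchmarks: positive and negative control wells on each plate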
RGS4 act: RGS4 potentiators or activators, primary screen, cell-based, HEK293 M3R inducible RGS4, calcium flux; actives 0.92% (n = 310,000); carbachol calcium flux Fluo4; active compounds read low; B-score at 10 µM;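 active means B-score of the integrated calcium signal more than 4 SD below the library mean, with starting fluorescence not abnormally high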;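 further: negative B-score means reduced calcium response which marks RGS4 activation or potentiation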
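Test system: HEK293 cells with stable M3R and inducible RGS4; also added: carbachol at ECmax as muscarinic agonist stimulus; schedule: dye loading 30 min 37 °C, buffer rest 30 min RT; technique: kinetic calcium fluorescence imaging with Fluo4-AM dye, 2 µM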
MrgX1 allo conf: MrgX1 positive allosteric modulators, duplicate retest, confirmation, HEK293 cells, Fluo-4 calcium flux | shares compounds with MrgX1 allo act | Fluo-4 calcium fluorescence, FDSS | activation (ratio percentage), % at 10 µM | actives 13% (n = 1,200) | AID 602413, 2012;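 active means ratio at least 3 SD above the weak peptide control, stable starting fluorescence, no direct agonism earlier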;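 further: compound followed by low BAM8-22 agonist challenge near EC20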
HEK293 Ca flux: nonspecific calcium signal in parental HEK293, confirmation, counter-screen for MrgX1 antagonist project, parental HEK293 cells, Fluo-4 calcium flux | shares compounds with MrgX1 antag | Fluo-4 calcium fluorescence, FDSS | fluorescence ratio F(max-min)/F0 at 10 µM | actives 2% (n = 4,000) | AID 624111, 2012;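 active means duplicate-averaged calcium fluorescence ratio at least three times the standard deviation of buffer wells, a nonspecific response in parental cells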
HEK293 Ca counter: calcium response in parental HEK293 cells, primary screen, counter-screen for MrgX1 allosteric activator project, cell-based, Fluo-4 calcium flux, duplicate. fluorescence ratio F(max-min)/F0 at 10 µM. AID 624114, 2012. Fluo-4 fluorescence ratio; active compounds read high. actives 0.4% (n = 4,000). shares compounds with MrgX1 antag;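 active means calcium fluorescence ratio, averaged over duplicates, at least 3 SD of the buffer-well ratio, meaning a nonspecific response in receptor-free cells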;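 further: untransfected parental HEK293 lacking MrgX1 used as counterscreen for MrgX1 allosteric activators; fluorescence change taken during the second addition on a kinetic imager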
HEK293 Ca cntr2: calcium response in parental HEK293 cells, primary screen, counter-screen for MrgX1 agonist project, cell-based, Fluo-4 calcium flux, duplicate, agonist mode | shares compounds with MrgX1 antag | fluorescence ratio F(max-min)/F0 at 10 µM | Fluo-4 calcium fluorescence (FDSS); active compounds read high | actives 8.7% (n = 4,000);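 active means calcium fluorescence ratio at least three times the spread of buffer wells, meaning a non-specific response in parental cells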
Each line names hits and unclear results; the compound was inactive in the other large screens (follow-up assays come after a bar, where shown).

COc1ccccc1C(O)(c1ccccc1)C(CN1CCOCC1)c1ccccc1 (stereo not given)	MrgX1 allo act 9.1 | MrgX1 allo conf inactive | HEK293 Ca flux inactive | HEK293 Ca counter inactive | HEK293 Ca cntr2 inactive
CCc1nnc(NC(=O)CSc2ccc(-c3ccc(-n4cccn4)cc3)nn2)s1	none
CCC(=O)OCCNc1cc(Sc2nc3ccccc3s2)c2nonc2c1[N+](=O)[O-]	none
Cc1sc2ncnc(N3CCC(C)CC3)c2c1C	MrgX1 allo act 18 | MrgX1 allo conf 4.3% | HEK293 Ca flux inactive | HEK293 Ca counter inactive | HEK293 Ca cntr2 inactive
Cc1ccc(-n2cnc3cc(NCc4cccs4)ccc32)cc1	MrgX1 allo act 9.8 | MrgX1 allo conf inactive | HEK293 Ca flux inactive | HEK293 Ca counter inactive | HEK293 Ca cntr2 inactive
COC(=O)C1CCN(c2cc(Cl)nc(N)n2)CC1	MrgX1 allo act 8.1 | MrgX1 allo conf inactive | HEK293 Ca flux inactive | HEK293 Ca counter inactive | HEK293 Ca cntr2 inactive
N/C(=N\OC(=O)c1cccnc1)c1ccccc1Cl	none
Cc1cc(Cl)cc(Br)c1OCCCCn1cncn1	MrgX1 allo act 6.9 | MrgX1 allo conf inactive | HEK293 Ca flux inactive | HEK293 Ca counter inactive | HEK293 Ca cntr2 inactive
COc1ccc2oc(=O)c(C(=O)OCc3ccccc3)cc2c1	none
CCN1CC2=C(OC(N)=C(C#N)C2c2cccs2)/C(=C/c2cccs2)C1 (stereo not given)	MrgX1 allo act 8.2 | MrgX1 allo conf inactive | HEK293 Ca flux inactive | HEK293 Ca counter inactive | HEK293 Ca cntr2 inactive
Cc1c(-c2nc(N)nc(Nc3ccccc3)n2)oc2ccccc12	MrgX1 allo act 20 | MrgX1 allo conf inactive | HEK293 Ca flux inactive | HEK293 Ca counter inactive | HEK293 Ca cntr2 inactive
CCOC(=O)c1ccc(NC(=S)N(CCCN2CCN(CC)CC2)Cc2cccs2)cc1	none
Cc1cccc(C)c1NC(=O)CN(C)C(=O)c1cccc(S(=O)(=O)N2CCN(c3ccc(F)cc3)CC2)c1	MrgX1 allo act 9.02 | MrgX1 allo conf inactive | HEK293 Ca flux inactive | HEK293 Ca counter inactive | HEK293 Ca cntr2 inactive
CCn1c(SCC(=O)OC)nc2sc3c(c2c1=O)CC(C)(C)OC3	none
Cc1ccc(-c2[nH]ncc2C(=O)c2ccc(Br)cc2)c(O)c1	MrgX1 allo act 8.7 | MrgX1 allo conf inactive | HEK293 Ca flux inactive | HEK293 Ca counter inactive | HEK293 Ca cntr2 inactive
CC1(C)CC(=O)c2sc(NS(=O)(=O)c3ccc(F)cc3)nc2C1	MrgX1 allo act 31.3 | MrgX1 allo conf 6.6% | HEK293 Ca flux inactive | HEK293 Ca counter inactive | HEK293 Ca cntr2 inactive
COc1ccc(CC(=O)N(c2ccccc2)c2nc(C)cs2)cc1	MrgX1 allo act 11 | MrgX1 allo conf inactive | HEK293 Ca flux inactive | HEK293 Ca counter inactive | HEK293 Ca cntr2 inactive
CN(C)CCCn1c(SCC(=O)Nc2nc(-c3cccc(Br)c3)cs2)nc2ccccc2c1=O	none
O=C(NCCNC(=O)c1cc(Cl)ccc1Cl)c1ccccn1	MrgX1 allo act 9.3 | MrgX1 allo conf inactive | HEK293 Ca flux inactive | HEK293 Ca counter inactive | HEK293 Ca cntr2 77
CC(C)(C)OC(=O)N1CCC2(CC1)Oc1ccc(Cl)cc1C(=O)C21CC(c2ccc(Cl)cc2)=NO1 (stereo not given)	none
c1ccc2c(CCNc3ncnc4nc[nH]c34)c[nH]c2c1	MrgX1 allo act 7.01 | MrgX1 allo conf 9.4% | HEK293 Ca flux inactive | HEK293 Ca counter inactive | HEK293 Ca cntr2 inactive
O=C(NCc1ccccn1)c1ccc(COc2ccc(Cl)cc2)o1	MrgX1 allo act 7.3 | MrgX1 allo conf inactive | HEK293 Ca flux inactive | HEK293 Ca counter inactive | HEK293 Ca cntr2 inactive
CC(C)Cc1ccc(CN2CCCC(NC(=O)CCN3CCOCC3)C2)cc1 (stereo not given)	none
CCOc1ccc(-c2[nH]ncc2-c2ccc(OC)c(OC)c2)c(O)c1	MrgX1 allo act 18 (no result: RGS4 block, RGS4 act) | MrgX1 allo conf inactive | HEK293 Ca flux inactive | HEK293 Ca counter inactive | HEK293 Ca cntr2 inactive
COc1ccc(CCNC(=O)CCn2c(=O)c3cccn3c3cccnc32)cc1OC	none
Nc1ccc(Oc2ccc(Br)cc2)cc1	MrgX1 allo act 8.4 | MrgX1 allo conf inactive | HEK293 Ca flux inactive | HEK293 Ca counter inactive | HEK293 Ca cntr2 inactive
Clc1ccccc1Nc1nnc(-c2ccncc2)s1	MrgX1 allo act 9.6 | MrgX1 allo conf inactive | HEK293 Ca flux inactive | HEK293 Ca counter inactive | HEK293 Ca cntr2 inactive
COc1ccc(Nc2nc(C)c3ccccc3n2)cc1	MrgX1 allo act 15 | MrgX1 allo conf inactive | HEK293 Ca flux inactive | HEK293 Ca counter inactive | HEK293 Ca cntr2 inactive
Cc1ccc(-c2n[nH]c(=S)c3ccccc23)cc1S(=O)(=O)NCC1CCCO1 (stereo not given)	none
Cc1ccc(S(=O)(=O)Nc2cccc(C(=O)N3CCOCC3)c2)c(C)c1NS(C)(=O)=O	none
CCCCOc1ccc(C(=O)N2CCC(C)CC2)cc1	none
O=C(c1ccccc1O)N1N=C(C(F)(F)F)CC1(O)c1ccc([N+](=O)[O-])cc1 (stereo not given)	none
CCN(c1cccc(C)c1)S(=O)(=O)c1ccc(-n2cccn2)cc1	MrgX1 allo act 7 | MrgX1 allo conf inactive | HEK293 Ca flux inactive | HEK293 Ca counter inactive | HEK293 Ca cntr2 inactive
CC(C)c1ccccc1OCCCCN1CCCCC1	none
COc1ccc(-c2[nH]ncc2-c2cnn(-c3ccccc3)c2)c(O)c1	MrgX1 allo act 9.4 | MrgX1 allo conf inactive | HEK293 Ca flux inactive | HEK293 Ca counter inactive | HEK293 Ca cntr2 inactive
COc1ccc(/C=C/C(=O)c2ccc(NC(=O)c3cccs3)cc2)cc1OC	none
CC(=O)c1sc(N2CCOCC2)nc1-c1ccccc1	MrgX1 allo act 12 | MrgX1 allo conf inactive | HEK293 Ca flux inactive | HEK293 Ca counter inactive | HEK293 Ca cntr2 inactive

Source: PubChem
